In ChEMBL document CHEMBL4020721 (Eur J Med Chem, 2017):

Columns and labels:
[1] = Drug recovery in monkey liver microsomes at 1 uM measured after 30 mins by LC-MS/MS analysis
[2] = AUC (0 to 24 hrs) in Sprague-Dawley rat plasma at 6 mg/kg, po by UPLC-MS/MS analysis; format: ADME, organism-based; design: dose 6 mg/kg, time < 24 hr, route oral
Method in brief: (§1)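 Male Sprague-Dawley rats (180-220 g) were fasted overnight with free access to water. Dosing was intravenous (n=2) or oral at 6 mg/kg (n=3). Heparinized blood was drawn from 0 to 1440 min. Plasma was frozen at -20°C, then precipitated with acetonitrile containing internal standard, centrifuged and analysed by UPLC-MS/MS.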

[3] = Volume of distribution at steady state in Sprague-Dawley rat plasma at 1 mg/kg, iv by UPLC-MS/MS analysis; format: ADME, organism-based; details: read-out: Vdss
Method in brief: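 Male Sprague-Dawley rats (180-220 g), fasted overnight with water available, dosed iv (n=2). Blood on heparin collected from 0 to 1440 min. Plasma obtained by centrifugation and stored at -20°C. Proteins precipitated with acetonitrile containing internal standard, then UPLC-MS/MS. Vss taken from the iv data.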

[4] = Intrinsic clearance in rat liver microsomes assessed per mg protein at 1 uM preincubated for 5 mins followed by NADPH addition measured after 5 to 30 mins by LC-MS/MS analysis; format: ADME, microsome; details: read-out: CLH
Method in brief: (§2)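 Microsomes (0.5 mg/ml) with 1 µM compound were preincubated 5 min at 37°C in 100 mM phosphate buffer pH 7.4, then started with 1 mM NADPH. Samples were taken at 0, 5, 10 and 30 min, quenched with acetonitrile/tinidazole and run by LC-MS/MS. CLint = k / microsomal protein concentration. Midazolam was the positive control.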

CYP2C19 [5] = biological target: T1, CYP2C19 (Homo sapiens, UniProt P33261); test: (§3) Reversible inhibition of CYP2C19 in human liver microsomes at 10 uM after 20 mins in presence of NADPH by LC-MS/MS analysis; format: ADME; details: liver microsomes
T1 sequence (P33261 whole entry): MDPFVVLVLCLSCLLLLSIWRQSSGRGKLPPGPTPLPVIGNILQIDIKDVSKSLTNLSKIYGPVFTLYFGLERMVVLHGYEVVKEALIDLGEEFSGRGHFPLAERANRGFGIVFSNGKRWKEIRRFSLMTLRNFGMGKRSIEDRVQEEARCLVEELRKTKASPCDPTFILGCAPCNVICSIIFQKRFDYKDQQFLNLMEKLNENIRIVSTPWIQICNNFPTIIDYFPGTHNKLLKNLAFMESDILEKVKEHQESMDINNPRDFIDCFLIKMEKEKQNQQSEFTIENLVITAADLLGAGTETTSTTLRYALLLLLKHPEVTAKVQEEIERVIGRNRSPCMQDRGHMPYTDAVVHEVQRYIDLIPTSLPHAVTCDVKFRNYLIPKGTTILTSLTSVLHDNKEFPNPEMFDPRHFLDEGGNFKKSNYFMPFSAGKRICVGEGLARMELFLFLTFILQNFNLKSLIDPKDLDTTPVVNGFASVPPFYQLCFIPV

CYP1A2 [6] = biological target: T2, CYP1A2 (Homo sapiens, UniProt P05177); test: Time dependent irreversible inhibition of CYP1A2 in human liver microsomes at 10 uM preincubated with compound followed by NADPH addition by LC-MS/MS analysis; format: ADME; details: liver microsomes
T2 sequence (P05177 whole entry): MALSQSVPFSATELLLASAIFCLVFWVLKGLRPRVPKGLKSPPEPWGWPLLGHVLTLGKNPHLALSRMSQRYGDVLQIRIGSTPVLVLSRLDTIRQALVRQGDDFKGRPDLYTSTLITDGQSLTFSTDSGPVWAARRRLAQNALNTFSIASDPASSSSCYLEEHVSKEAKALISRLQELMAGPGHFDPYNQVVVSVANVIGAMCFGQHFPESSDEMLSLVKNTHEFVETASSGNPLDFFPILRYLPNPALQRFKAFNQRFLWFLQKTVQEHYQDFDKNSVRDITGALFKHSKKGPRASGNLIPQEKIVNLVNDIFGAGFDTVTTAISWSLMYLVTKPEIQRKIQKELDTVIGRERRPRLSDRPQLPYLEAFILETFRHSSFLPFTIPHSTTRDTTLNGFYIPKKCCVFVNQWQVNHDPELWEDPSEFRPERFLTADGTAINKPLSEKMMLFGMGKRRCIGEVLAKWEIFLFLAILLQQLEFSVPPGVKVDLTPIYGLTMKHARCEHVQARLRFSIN
Method in brief: (§4)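 HLM (0.2 mg/ml) with 10 µM compound were preincubated 0, 5, 10 or 20 min at 37°C with 1 mM NADPH or PBS. Substrate cocktail (halved concentrations) plus NADPH was then added for 10 min. Metabolites were measured by LC-MS/MS. Kobs is the slope of relative activity versus preincubation time.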

CYP2C19 [7] = biological target: T1, CYP2C19; test: Time dependent irreversible inhibition of CYP2C19 in human liver microsomes at 10 uM preincubated with compound followed by NADPH addition by LC-MS/MS analysis; format: ADME
Method in brief: as §4

SNU-5 = test: Growth inhibition of human SNU5 cells after 72 hrs by CCK-8 assay; format: functional, cell-based
CYP2D6 [8] = biological target: T3, CYP2D6 (Homo sapiens, UniProt P10635); test: Reversible inhibition of CYP2D6 in human liver microsomes at 10 uM after 20 mins in presence of NADPH by LC-MS/MS analysis; format: ADME; details: liver microsomes
T3 sequence (P10635 whole entry): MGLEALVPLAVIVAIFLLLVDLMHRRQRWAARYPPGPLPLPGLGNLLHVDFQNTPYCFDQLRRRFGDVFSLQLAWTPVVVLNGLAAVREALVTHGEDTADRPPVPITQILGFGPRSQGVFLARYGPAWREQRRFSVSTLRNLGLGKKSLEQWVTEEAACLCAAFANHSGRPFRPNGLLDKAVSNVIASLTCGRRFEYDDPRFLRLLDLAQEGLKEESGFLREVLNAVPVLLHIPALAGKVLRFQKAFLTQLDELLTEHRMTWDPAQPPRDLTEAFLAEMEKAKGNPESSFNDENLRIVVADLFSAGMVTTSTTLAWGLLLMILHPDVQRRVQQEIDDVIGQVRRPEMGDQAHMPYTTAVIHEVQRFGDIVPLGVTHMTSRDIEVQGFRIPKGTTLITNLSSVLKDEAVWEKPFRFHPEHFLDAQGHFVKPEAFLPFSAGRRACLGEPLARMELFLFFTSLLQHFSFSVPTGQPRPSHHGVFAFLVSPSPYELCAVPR

CYP2C9 [9] = biological target: T4, CYP2C9 (Homo sapiens, UniProt P11712); test: (§5) Reversible inhibition of CYP2C9 in human liver microsomes at 10 uM after 20 mins by in presence of NADPH LC-MS/MS analysis; format: ADME; details: liver microsomes
T4 sequence (P11712 whole entry): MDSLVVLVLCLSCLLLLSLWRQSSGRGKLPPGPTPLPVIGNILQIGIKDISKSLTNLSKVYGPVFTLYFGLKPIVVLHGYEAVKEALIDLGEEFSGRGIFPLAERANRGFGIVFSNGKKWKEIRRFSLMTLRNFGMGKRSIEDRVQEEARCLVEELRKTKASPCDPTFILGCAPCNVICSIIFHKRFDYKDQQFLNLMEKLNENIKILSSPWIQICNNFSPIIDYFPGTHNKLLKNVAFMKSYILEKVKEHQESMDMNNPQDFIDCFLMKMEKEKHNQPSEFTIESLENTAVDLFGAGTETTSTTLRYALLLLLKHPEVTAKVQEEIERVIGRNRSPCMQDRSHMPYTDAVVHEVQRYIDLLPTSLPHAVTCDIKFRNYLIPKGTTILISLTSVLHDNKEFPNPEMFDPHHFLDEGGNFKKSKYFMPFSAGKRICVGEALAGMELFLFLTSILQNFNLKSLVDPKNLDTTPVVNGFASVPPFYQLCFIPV

CYP3A4 [10] = biological target: T5, CYP3A4 (Homo sapiens, UniProt P08684); test: (§6) Time dependent irreversible inhibition of CYP3A4 in human liver microsomes at 10 uM preincubated with compound followed by NADPH addition by LC-MS/MS analysis; format: ADME; details: liver microsomes
T5 sequence (P08684 whole entry): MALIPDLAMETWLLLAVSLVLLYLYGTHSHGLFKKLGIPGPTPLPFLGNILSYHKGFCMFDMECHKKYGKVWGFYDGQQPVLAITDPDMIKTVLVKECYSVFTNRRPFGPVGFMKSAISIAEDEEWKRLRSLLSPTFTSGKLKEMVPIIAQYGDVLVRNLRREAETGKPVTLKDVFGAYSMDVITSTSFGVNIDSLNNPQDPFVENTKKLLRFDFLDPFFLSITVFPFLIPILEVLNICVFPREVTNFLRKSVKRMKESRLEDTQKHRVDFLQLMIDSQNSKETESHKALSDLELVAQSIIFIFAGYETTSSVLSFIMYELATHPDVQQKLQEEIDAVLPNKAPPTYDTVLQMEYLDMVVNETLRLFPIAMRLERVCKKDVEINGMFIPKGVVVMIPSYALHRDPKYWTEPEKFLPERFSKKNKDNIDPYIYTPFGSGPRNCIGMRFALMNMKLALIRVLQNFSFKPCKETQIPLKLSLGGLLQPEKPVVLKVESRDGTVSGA
Method in brief: as §4

CYP2C9 [11] = biological target: T4, CYP2C9; test: Time dependent irreversible inhibition of CYP2C9 in human liver microsomes at 10 uM preincubated with compound followed by NADPH addition by LC-MS/MS analysis; format: ADME; details: liver microsomes
Method in brief: as §4

[12] = Half life in Sprague-Dawley rat plasma at 1 mg/kg, iv by UPLC-MS/MS analysis; format: ADME, organism-based
Method in brief: as §1

[13] = Drug recovery in human liver microsomes at 1 uM measured after 30 mins by LC-MS/MS analysis; format: ADME, microsome; details: liver microsomes, read-out: Drug recovery
Method in brief: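 Liver microsomes (0.5 mg/ml) were incubated with 1 µM compound at 37°C in 100 mM phosphate buffer pH 7.4 without NADPH for 30 min. Reactions were quenched with acetonitrile/tinidazole internal standard and analysed by LC-MS/MS. Recovery (%) was taken from the compound/internal standard peak area ratio.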

[14] = Intrinsic clearance in human liver microsomes assessed per mg protein at 1 uM preincubated for 5 mins followed by NADPH addition measured after 5 to 30 mins by LC-MS/MS analysis; format: ADME, microsome; details: read-out: CLH
Method in brief: as §2

[15] = Intrinsic clearance in monkey liver microsomes assessed per mg protein at 1 uM preincubated for 5 mins followed by NADPH addition measured after 5 to 30 mins by LC-MS/MS analysis; details: liver microsomes; read-out: CLH
NCI-H1993 = test: Growth inhibition of human NCI-H1993 cells after 72 hrs by CCK-8 assay; format: functional, cell-based
[16] = Clearance in Sprague-Dawley rat plasma at 1 mg/kg, iv by UPLC-MS/MS analysis; format: ADME, organism-based
Method in brief: as §1

CYP2D6 [17] = biological target: T3, CYP2D6; test: Time dependent irreversible inhibition of CYP2D6 in human liver microsomes at 10 uM preincubated with compound followed by NADPH addition by LC-MS/MS analysis; format: ADME; details: liver microsomes
Method in brief: as §4

[18] = (§7) Oral bioavailability in Sprague-Dawley rat plasma at 6 mg/kg by UPLC-MS/MS analysis; format: ADME, organism-based; details: Sprague-Dawley, plasma
Method in brief: as §1

[19] = Drug recovery in rat liver microsomes at 1 uM measured after 30 mins by LC-MS/MS analysis; format: ADME, microsome; details: liver microsomes, read-out: Drug recovery
CYP3A4 [20] = biological target: T5, CYP3A4; test: (§8) Reversible inhibition of CYP3A4 in human liver microsomes at 10 uM after 20 mins in presence of NADPH by LC-MS/MS analysis; format: ADME; details: liver microsomes
CYP1A2 [21] = biological target: T2, CYP1A2; test: Reversible inhibition of CYP1A2 in human liver microsomes at 10 uM after 20 mins in presence of NADPH by LC-MS/MS analysis; format: ADME
[22] = Cmax in Sprague-Dawley rat plasma at 6 mg/kg, po by UPLC-MS/MS analysis; format: ADME, organism-based; design: dose 6 mg/kg, route oral
Method in brief: as §1

Cytochrome P450 3A4 [23] = biological target: T6, Cytochrome P450 3A4 (Homo sapiens, UniProt P08684); test: as §8; format: ADME; details: microsomes, 20 min, 10 µM
T6 sequence (P08684 whole entry): as above

Cytochrome P450 2C19 = Cytochrome P450 2C19 (Homo sapiens, UniProt P33261); test: as §3; format: ADME; details: microsomes, 20 min, 10 µM
Chain of Cytochrome P450 2C19 (P33261 whole entry): as the sequence (P33261 whole entry) above

Cytochrome P450 2C9 = Cytochrome P450 2C9 (Homo sapiens, UniProt P11712); test: as §5; format: ADME; details: microsomes, 20 min, 10 µM
Chain of Cytochrome P450 2C9 (P11712 whole entry): as the sequence (P11712 whole entry) above

Cytochrome P450 3A4 [24] = biological target: T6, Cytochrome P450 3A4; test: as §6; format: ADME; details: microsomes, 10 µM
Method in brief: as §4

[25] = biological target: Hepatocyte growth factor receptor (Homo sapiens, UniProt P08581); test: Inhibition of c-MET (unknown origin) using TK substrate-biotin peptide as substrate preincubated for 5 to 10 mins followed by ATP addition measured after 30 mins by HTRF assay
Chain of Hepatocyte growth factor receptor (P08581 whole entry): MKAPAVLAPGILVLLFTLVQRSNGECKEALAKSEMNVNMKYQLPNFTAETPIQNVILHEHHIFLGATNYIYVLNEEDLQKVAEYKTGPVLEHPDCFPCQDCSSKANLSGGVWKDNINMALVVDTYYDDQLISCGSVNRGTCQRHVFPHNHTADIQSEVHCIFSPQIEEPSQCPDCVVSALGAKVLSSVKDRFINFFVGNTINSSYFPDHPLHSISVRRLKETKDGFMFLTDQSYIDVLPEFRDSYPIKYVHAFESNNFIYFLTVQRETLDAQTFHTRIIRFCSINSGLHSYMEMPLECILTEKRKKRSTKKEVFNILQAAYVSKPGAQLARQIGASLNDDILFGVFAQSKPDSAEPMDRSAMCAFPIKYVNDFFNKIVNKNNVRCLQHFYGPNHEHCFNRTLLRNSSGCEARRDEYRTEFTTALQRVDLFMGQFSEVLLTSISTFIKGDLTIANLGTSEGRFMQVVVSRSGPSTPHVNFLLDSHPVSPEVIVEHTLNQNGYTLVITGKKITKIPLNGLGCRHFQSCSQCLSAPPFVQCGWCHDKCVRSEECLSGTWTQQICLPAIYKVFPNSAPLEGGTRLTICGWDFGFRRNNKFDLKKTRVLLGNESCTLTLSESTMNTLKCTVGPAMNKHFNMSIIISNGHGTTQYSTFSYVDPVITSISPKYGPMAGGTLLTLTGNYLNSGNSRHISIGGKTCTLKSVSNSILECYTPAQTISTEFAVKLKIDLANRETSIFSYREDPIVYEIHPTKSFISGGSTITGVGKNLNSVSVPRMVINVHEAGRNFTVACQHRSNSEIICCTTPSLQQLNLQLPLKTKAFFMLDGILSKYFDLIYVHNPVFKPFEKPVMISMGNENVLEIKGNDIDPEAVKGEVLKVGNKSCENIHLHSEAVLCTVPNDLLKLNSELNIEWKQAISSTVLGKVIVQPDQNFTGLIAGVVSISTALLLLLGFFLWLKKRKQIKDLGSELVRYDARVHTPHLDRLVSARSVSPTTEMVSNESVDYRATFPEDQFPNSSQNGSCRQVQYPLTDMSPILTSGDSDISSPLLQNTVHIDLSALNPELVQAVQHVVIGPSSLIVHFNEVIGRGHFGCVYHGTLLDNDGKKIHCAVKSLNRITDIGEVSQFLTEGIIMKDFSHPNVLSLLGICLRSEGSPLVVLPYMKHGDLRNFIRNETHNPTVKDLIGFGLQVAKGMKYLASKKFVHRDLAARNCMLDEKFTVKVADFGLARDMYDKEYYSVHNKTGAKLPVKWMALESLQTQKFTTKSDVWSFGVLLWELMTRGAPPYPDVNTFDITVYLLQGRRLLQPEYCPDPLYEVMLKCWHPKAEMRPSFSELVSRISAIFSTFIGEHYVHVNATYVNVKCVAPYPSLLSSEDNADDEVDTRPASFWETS

Rattus norvegicus = test: as §7; format: ADME, organism-based; details: in vivo
Method in brief: as §1

SMILES	remaining at 0.5 h, 1 µM [1] [%]	microsomal CLint at 1 µM [4] [µL/min/mg]	inhibition at 20 min, 10 µM (CYP2C19 [5]) [%]	inhibition at 10 µM (CYP1A2 [6]) [%]	inhibition at 10 µM (CYP2C19 [7]) [%]	IC50 (SNU-5; Homo sapiens, SNU-5, 72 h) [nM]	inhibition at 20 min, 10 µM (CYP2D6 [8]) [%]	inhibition at 20 min, 10 µM (CYP2C9 [9]) [%]	inhibition at 10 µM (CYP3A4 [10]) [%]	inhibition at 10 µM (CYP2C9 [11]) [%]	remaining at 0.5 h, 1 µM [13] [%]	microsomal CLint at 1 µM [14] [µL/min/mg]	microsomal CLint at 1 µM [15] [µL/min/mg]	IC50 (NCI-H1993; Homo sapiens, NCI-H1993, 72 h) [nM]	inhibition at 10 µM (CYP2D6 [17]) [%]	remaining at 0.5 h, 1 µM [19] [%]	inhibition at 20 min, 10 µM (CYP3A4 [20]) [%]	inhibition at 20 min, 10 µM (CYP1A2 [21]) [%]	TDI (Cytochrome P450 3A4 [24])	further results
CC(c1cc2cc(-c3cnn(C)c3)cnc2cc1F)n1nnc2ncc(-c3ccc(C(N)=O)c(F)c3)nc21 (stereo unspecified)	103	1	< 50	< 50	< 50	0.6	< 50	< 50	< 50	< 50	120	2	6	0.9	< 50	115	< 50	< 50		AUC(0-t) at 24 h [2]: 879 ng·h/mL; Vd [3]: 2 L/kg; half-life [12]: 3.2 h; clearance [16]: 9.33 mL/min/kg; bioavailability [18]: 8.2%; Cmax [22]: 98.9 ng/mL
CC(c1ccc2ncc(-c3cnn(C)c3)cc2c1)n1nnc2ncc(-c3ccncc3)nc21 (stereo unspecified)	90	61		< 50	< 50	1.2			< 50	< 50	104	22	78	0.9	< 50	94				inhibition (INH) (Cytochrome P450 3A4 [23]): Active
CC(c1cc2cc(-c3cnn(C)c3)cnc2cc1F)n1nnc2ncc(-c3ccncc3)nc21 (stereo unspecified)	103	55		< 50	< 50	2.5			< 50	< 50	113	4	49	3.2	< 50	106				inhibition (INH) (Cytochrome P450 2C19): Active; inhibition (INH) (Cytochrome P450 2C9): Active; inhibition (INH) (Cytochrome P450 3A4 [23]): Active
CC(c1cc2cc(-c3cnn(C)c3)cnc2cc1F)n1nnc2ncc(-c3cnn(C)c3)nc21 (stereo unspecified)	65	34	< 50			1.7	< 50	< 50			101	5	11	0.9		103	< 50	< 50	Active	
CC(c1c(F)cc2ncc(-c3cnn(C)c3)cc2c1F)n1nnc2ncc(-c3cnn(C)c3)nc21 (stereo unspecified)	75	22				1.3					91	17	86	0.8		94			Active	inhibition (INH) (Cytochrome P450 2C19): Active; inhibition (INH) (Cytochrome P450 2C9): Active
CC(c1c(F)cc2ncc(-c3cnn(C)c3)cc2c1F)n1nnc2ncc(-c3ccc(C(N)=O)c(F)c3)nc21 (stereo unspecified)	99	12	< 50			0.4	< 50	< 50			97	11	50	0.4		94	< 50	< 50	Active	
CC(c1cc2cc(-c3cnn(C)c3)cnc2cc1F)n1nnc2ncc(-c3cnn(CCO)c3)nc21 (single isomer, unassigned; enantiomer 1)																				IC50 (SNU-5; snu-5): 0.8 nM; IC50 [25]: 0.68 nM; IC50 (NCI-H1993; nci-h1993): 0.7 nM; F (Rattus norvegicus): 8.6%
CC(c1cc2cc(-c3cnn(C)c3)cnc2cc1F)n1nnc2ncc(-c3cnn(CCO)c3)nc21 (single isomer, unassigned; enantiomer 2)														0.6						IC50 (SNU-5; snu-5): 0.6 nM; IC50 [25]: 0.48 nM; bioavailability [18]: 8.8%
